Like-named read-outs stand apart in the source and are kept apart here. Marks after values point to notes of the source that are not given here.
How the values were obtained:
[1] = cited from earlier work
QTc interval = settings: cited from earlier work
healthy volunteers [2] = assay: Thorough QT/QTc study part 2: Holter ECG, Fridericia-corrected QT interval; format: in vivo, human; settings: for Mean difference vs. placebo (90% CI), msec ddQTcF: MOX 400 mg (C–D); for Mean change from baseline, msec ddQTcF: MOX 400 mg single dose (C)
In short: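 Healthy subjects, randomized four-period crossover with 10-day washouts, fed: oral fostemsavir 1,200 mg q.d. or 2,400 mg b.i.d. for 7 days, placebo b.i.d., or single moxifloxacin 400 mg on day 7. Triplicate ECGs from 24-h Holter, read centrally. Baseline is the mean of day-1 predose readings; readings 0.5–22.25 h post-dose on day 7. Linear mixed model gives 90% CI; bound 10 msec; assay sensitivity >5 msec at 2–4 h.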

[3] = cited from earlier work; remark: listed apart in the source
healthy volunteers [4] = tested on: healthy volunteers; design: species or system human; settings: final linear concentration‐ddQTcF model
[5] = heavily treatment‐experienced HIV‐1 infected patients, fostemsavir 600 mg b.i.d., BRIGHTE (NCT02362503) ref 22; cited from earlier work
[6] = cited from earlier work; remark: listed apart in the source
dog = settings: nonclinical assessment of fostemsavir or TMR ref unpublished data; cited from earlier work
[7] = cited from earlier work; remark: listed apart in the source
[8] = ritonavir 100 mg (q.d. or b.i.d.) ref 18, 21; cited from earlier work

Question: Which “increase in Cmax compared to without concomitant cobicistat” value ([1]; coadministration with cobicistat ref 21, 22) does the source give for `CC(C)c1nc(CN(C)C(=O)N[C@@H](CCN2CCOCC2)C(=O)N[C@H](CC[C@H](Cc2ccccc2)NC(=O)OCc2cncs2)Cc2ccccc2)cs1` [cobicistat] here?
Answer: 1.71 fold

Question: And the “increase in TMR plasma Cmax” value ([1]; cobicistat 150 mg q.d. ref 18, 21)?
Answer: 71%

Question: With `Cc1cc(/C=C/C#N)cc(C)c1Nc1ccnc(Nc2ccc(C#N)cc2)n1` [rilpivirine] as the molecule, how does the “QTc prolongation, one‐sided 95% CI upper bound” value (QTc interval; supratherapeutic dose 75 mg ref 11) read?
Answer: 15.3 ms

Question: And the “QTc prolongation, one‐sided 95% CI upper bound” value (QTc interval; therapeutic dose 25 mg ref 11)?
Answer: 8.2 ms

Question: What does the source list for `COc1cnc(-n2cnc(C)n2)c2[nH]cc(C(=O)C(=O)N3CCN(C(=O)c4ccccc4)CC3)c12` [TMR, temsavir]?
Answer: relationship of ddQTcF with plasma TMR concentration (healthy volunteers [2]; graphical assessment, part 2 data): positive linear relationship; membrane permeability [3]: good; Intercept θ1, bootstrap parameter estimate for n = 1,000 (90% CI) (healthy volunteers [4]): –0.727 (–2.500, 1.072) msec; Intercept θ1, population mean estimate (% RSE) (healthy volunteers [4]): –0.783 (139) msec; Slope θ2, bootstrap parameter estimate for n = 1,000 (90% CI) (healthy volunteers [4]): 0.00126 (0.0011, 0.00142) msec per ng/mL TMR; Slope θ2, population mean estimate (% RSE) (healthy volunteers [4]): 0.00126 (7.9) msec per ng/mL TMR; geometric mean TMR peak plasma concentration (Cmax) [5]: 1,770 ng/mL; effect of renal impairment on Cmax [6]: no effect; maximum observed TMR concentrations indicating cardiovascular liability (dog): ≥ 3,600 ng/mL; influence of hepatic impairment on Cmax [7]: < 1.72 fold

Question: For `CC(C)c1nc(CN(C)C(=O)N[C@H](C(=O)N[C@@H](Cc2ccccc2)C[C@H](O)[C@H](Cc2ccccc2)NC(=O)OCc2cncs2)C(C)C)cs1` [ritonavir], which “increase in TMR plasma Cmax” value [8] is on record?
Answer: 45–53%

Question: Which “Mean difference vs. placebo (90% CI), msec ddQTcF” value (healthy volunteers [2]; day 7, 0.5 hour) does the source give for `COc1c(N2C[C@@H]3CCCN[C@@H]3C2)c(F)cc2c(=O)c(C(=O)O)cn(C3CC3)c12` [MOX, moxifloxacin, reference compound] here?
Answer: 0.42 (–1.73, 2.58) msec

Question: What about the “Mean difference vs. placebo (90% CI), msec ddQTcF” value (healthy volunteers [2]; day 7, 1 hour) of the same molecule?
Answer: 2.95 (0.80, 5.10) msec

Question: What about the “Mean difference vs. placebo (90% CI), msec ddQTcF” value (healthy volunteers [2]; day 7, 2 hour) of the same molecule?
Answer: 8.69 (6.57, 10.82)^a msec

Question: What about the “Mean difference vs. placebo (90% CI), msec ddQTcF” value (healthy volunteers [2]; day 7, 3 hour) of the same molecule?
Answer: 10.43 (8.32, 12.54)^b msec

Question: What about the “Mean difference vs. placebo (90% CI), msec ddQTcF” value (healthy volunteers [2]; day 7, 4 hour) of the same molecule?
Answer: 10.33 (8.22, 12.44)^c msec

Question: And the “Mean difference vs. placebo (90% CI), msec ddQTcF” value (healthy volunteers [2]; day 7, 5 hour)?
Answer: 8.83 (6.72, 10.94) msec

Question: And the “Mean difference vs. placebo (90% CI), msec ddQTcF” value (healthy volunteers [2]; day 7, 6 hour)?
Answer: 7.98 (5.87, 10.09) msec

Question: What about the “Mean difference vs. placebo (90% CI), msec ddQTcF” value (healthy volunteers [2]; day 7, 8 hour) of the same molecule?
Answer: 8.05 (5.94, 10.17) msec

Question: What about the “Mean difference vs. placebo (90% CI), msec ddQTcF” value (healthy volunteers [2]; day 7, 10 hour) of the same molecule?
Answer: 8.96 (6.85, 11.07) msec

Question: And the “Mean difference vs. placebo (90% CI), msec ddQTcF” value (healthy volunteers [2]; day 7, 11.5 hour)?
Answer: 8.75 (6.64, 10.86) msec

Question: And the “Mean difference vs. placebo (90% CI), msec ddQTcF” value (healthy volunteers [2]; day 7, 14 hour)?
Answer: 7.55 (5.44, 9.66) msec

Question: What about the “Mean difference vs. placebo (90% CI), msec ddQTcF” value (healthy volunteers [2]; day 7, 15 hour) of the same molecule?
Answer: 5.64 (3.52, 7.75) msec

Question: What about the “Mean difference vs. placebo (90% CI), msec ddQTcF” value (healthy volunteers [2]; day 7, 16 hour) of the same molecule?
Answer: 6.92 (4.81, 9.03) msec

Question: What about the “Mean difference vs. placebo (90% CI), msec ddQTcF” value (healthy volunteers [2]; day 7, 22.25 hour) of the same molecule?
Answer: 6.19 (4.08, 8.30) msec

Question: And the “Mean change from baseline, msec ddQTcF” value (healthy volunteers [2]; day 7, 0.5 hour)?
Answer: –7.12 msec

Question: And the “Mean change from baseline, msec ddQTcF” value (healthy volunteers [2]; day 7, 1 hour)?
Answer: –4.82 msec

Question: And the “Mean change from baseline, msec ddQTcF” value (healthy volunteers [2]; day 7, 2 hour)?
Answer: –1.93 msec

Question: What about the “Mean change from baseline, msec ddQTcF” value (healthy volunteers [2]; day 7, 3 hour) of the same molecule?
Answer: 0.40 ms

Question: What about the “Mean change from baseline, msec ddQTcF” value (healthy volunteers [2]; day 7, 4 hour) of the same molecule?
Answer: 3.30 ms

Question: And the “Mean change from baseline, msec ddQTcF” value (healthy volunteers [2]; day 7, 5 hour)?
Answer: 4.16 ms

Question: What about the “Mean change from baseline, msec ddQTcF” value (healthy volunteers [2]; day 7, 6 hour) of the same molecule?
Answer: –0.81 msec

Question: What about the “Mean change from baseline, msec ddQTcF” value (healthy volunteers [2]; day 7, 8 hour) of the same molecule?
Answer: –0.74 msec

Question: And the “Mean change from baseline, msec ddQTcF” value (healthy volunteers [2]; day 7, 10 hour)?
Answer: 5.78 ms

Question: What about the “Mean change from baseline, msec ddQTcF” value (healthy volunteers [2]; day 7, 11.5 hour) of the same molecule?
Answer: 1.83 ms

Question: And the “Mean change from baseline, msec ddQTcF” value (healthy volunteers [2]; day 7, 14 hour)?
Answer: 0.60 ms

Question: What about the “Mean change from baseline, msec ddQTcF” value (healthy volunteers [2]; day 7, 15 hour) of the same molecule?
Answer: 1.49 ms

Question: What about the “Mean change from baseline, msec ddQTcF” value (healthy volunteers [2]; day 7, 16 hour) of the same molecule?
Answer: 5.41 ms

Question: What about the “Mean change from baseline, msec ddQTcF” value (healthy volunteers [2]; day 7, 22.25 hour) of the same molecule?
Answer: 2.73 ms

Question: What about the “lower bound of multiplicity‐adjusted 90% CI of ddQTcF (assay sensitivity)” value (healthy volunteers [2]; moxifloxacin 400 mg, at 2, 3, and 4 hours) of the same molecule?
Answer: above 5 msec

Source: paper PMC7359933 (Clinical and Translational Science, 2020)
